Data as given in ChEMBL document CHEMBL4321819, “Simple Structural Modifications Converting a Bona fide MDM2 PROTAC Degrader into a Molecular Glue Molecule: A Cautionary Tale in the Design of PROTAC Degraders” (J Med Chem, 2019).
Values belong to the compound of their own block, whether it stands above or below them. The source made the active and inactive calls. No cut-off for these calls is given here.

Experiments:
[1] = (§1) Antiproliferative activity against human RS4:11/IRMI-2 cells harboring p53 hotspot mutation Y236H/R249G assessed as cell growth inhibition after 4 days by WST-8 assay; assay type: functional, cell-based; details: RS4-11, 96 h
In short: (§2)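 Leukemia cells seeded at 10000–20000 cells/well, breast cancer lines at 5000–10000 cells/well. Serially diluted compound added, then 4 days at 37 °C, 5% CO2. Growth read with WST-8 reagent after at least 1 h, absorbance at 450 nm. RS4;11, MOLM-13 and breast lines were grown in RPMI 1640; MV-4-11 and HL-60 in IMDM; all with 10% FBS. Mean ± SE, at least three independent experiments.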

RS4-11 [2] = test: Antiproliferative activity against human RS4:11 cells expressing wild type p53 assessed as cell growth inhibition after 4 days by WST-8 assay; assay type: functional, cell-based; details: RS4-11, 96 h; in short: as §2
[3] = target: Eukaryotic peptide chain release factor GTP-binding subunit ERF3A (Homo sapiens, UniProt P15170); test: Induction of GSPT1 degradation in human RS4:11 cells measured after 24 hrs by Western blot analysis; assay type: cell-based
[4] = target: T1, Protein cereblon/Eukaryotic peptide chain release factor GTP-binding subunit ERF3A/DNA damage-binding protein 1/Cullin-4A (Homo sapiens) (UniProt Q96SW2+Q16531+Q13619+P15170); test: Protac activity at GSPT1/CUL4/DDB1/CRBN in human RS4:11 cells expressing wild type p53 assessed as decrease in GSPT1 protein level after 2 hrs by Western blot analysis; assay type: cell-based
In short: (§3)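 RS4;11 (wild-type p53) or RS4;11/IRMI-2 (MDM2 inhibitor-resistant derivative, mutant p53) cells kept in RPMI 1640 with 10% FBS at 37 °C, 5% CO₂. 2×10^6 cells/well treated at the indicated concentrations and times, then lysed in ice-cold lysis buffer with protease inhibitor. GSPT1 detected by Western blot with a specific antibody.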

[5] = target: T1, Protein cereblon/Eukaryotic peptide chain release factor GTP-binding subunit ERF3A/DNA damage-binding protein 1/Cullin-4A (Homo sapiens); test: Protac activity at GSPT1/CUL4/DDB1/CRBN in human RS4:11/IRMI-2 cells harboring p53 hotspot mutation Y236H/R249G assessed as decrease in GSPT1 protein level after 2 hrs by Western blot analysis; assay type: cell-based; in short: as §3
MDA-MB-468 [6] = test: Antiproliferative activity against human MDA-MB-468 cells transfected with CRBN siRNA LQ-021086-11-0002 assessed as cell growth inhibition after 4 days by WST-8 assay; assay type: functional, cell-based; details: MDA-MB-468, 96 h
In short: (§4)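 MDA-MB-231 or MDA-MB-468 cells transfected for 2 days using Lipofectamine RNAiMAX with MDM2 siRNA, one of two CRBN siRNAs, or non-targeting control siRNA. Compound then added and growth read by WST-8 at 450 nm.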

MDA-MB-468 [7] = test: Antiproliferative activity against human MDA-MB-468 cells harboring mutant p53 assessed as cell growth inhibition without interaction with cereblon after 4 days by WST-8 assay; assay type: functional, cell-based; details: MDA-MB-468, 96 h
[8] = target: T2, E3 ubiquitin-protein ligase Mdm2 (Homo sapiens, UniProt Q00987); test: Induction of MDM2 degradation in human RS4:11 cells assessed as upregulation of p53 at 1000 to 3000 nM after 1 hr by Western blot analysis; assay type: cell-based
In short: (§5)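 Western blots of MDM2 and p53 protein were run on RS4;11 cells (wild-type p53) in RPMI 1640 with 10% FBS. 2×10^6 cells/well were treated at the indicated concentrations for 1 h or 2 h. Lysis was in ice-cold buffer with protease inhibitor, followed by probing with specific antibodies.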
Target sequence in this assay (Q00987 whole entry, looked up): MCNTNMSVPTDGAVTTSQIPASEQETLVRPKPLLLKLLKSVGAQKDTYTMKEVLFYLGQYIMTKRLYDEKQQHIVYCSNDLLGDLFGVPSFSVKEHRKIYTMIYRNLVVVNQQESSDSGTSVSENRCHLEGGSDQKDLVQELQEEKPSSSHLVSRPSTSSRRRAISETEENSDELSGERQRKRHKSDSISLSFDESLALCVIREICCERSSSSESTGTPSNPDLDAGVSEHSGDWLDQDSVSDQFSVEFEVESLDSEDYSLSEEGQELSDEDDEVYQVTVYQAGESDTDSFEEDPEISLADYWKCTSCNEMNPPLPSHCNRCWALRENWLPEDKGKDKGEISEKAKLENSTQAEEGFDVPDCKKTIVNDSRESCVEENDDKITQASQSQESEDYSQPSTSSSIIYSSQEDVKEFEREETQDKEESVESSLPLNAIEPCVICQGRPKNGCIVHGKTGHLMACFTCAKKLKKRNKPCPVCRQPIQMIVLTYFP

[9] = Antiproliferative activity against human RS4:11/IRMI-2 cells harboring p53 hotspot mutation Y236H/R249G assessed as MDM2-independent cell growth inhibition after 4 days by WST-8 assay; assay type: functional, cell-based; details: RS4-11, 96 h; in short: as §2
Homo sapiens = species on record: Homo sapiens; test: as §1; assay type: functional, cell-based; in short: as §2
HL-60 = test: Antiproliferative activity against human HL60 cells with lack of p53 assessed as cell growth inhibition after 4 days by WST-8 assay; assay type: functional, cell-based; in short: as §2
[10] = target: T2, E3 ubiquitin-protein ligase Mdm2; test: Displacement of PMDM6-F fluorescent probe from human recombinant His-tagged MDM2 (1 to 118 residues) after 15 mins by fluorescence polarization assay
In short: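 Recombinant human His-tagged MDM2 (residues 1–118) with a FAM-labelled p53-based peptide as fluorescent probe; competitive fluorescence-polarization binding. Mean ± standard error from at least three independent experiments.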
Target sequence in this assay (Q00987 whole entry): as the sequence (Q00987 whole entry, looked up) above

MDA-MB-468 [11] = test: Antiproliferative activity against human MDA-MB-468 cells assessed as cell growth inhibition after 4 days in presence of control siRNA for 2 days followed by compound treatment by WST-8 assay; assay type: functional, cell-based; in short: as §4
MDA-MB-468 [12] = test: Antiproliferative activity against human MDA-MB-468 cells transfected with CRBN siRNA LQ-021086-10-0002 assessed as cell growth inhibition after 4 days by WST-8 assay; assay type: functional, cell-based; details: MDA-MB-468, 96 h; in short: as §4
MDA-MB-231 [13] = test: Antiproliferative activity against human MDA-MB-231 cells harboring mutant p53 assessed as cell growth inhibition after 4 days by WST-8 assay; assay type: functional, cell-based; in short: as §2
MDA-MB-468 [14] = test: Antiproliferative activity against human MDA-MB-468 cells harboring mutant p53 assessed as cell growth inhibition after 4 days by WST-8 assay; assay type: functional, cell-based; in short: as §2
MV4-11 = test: Antiproliferative activity against human MV4-11 cells expressing wild type p53 assessed as cell growth inhibition after 4 days by WST-8 assay; assay type: functional, cell-based; details: MV4-11, 96 h; in short: as §2
MOLM-13 = test: Antiproliferative activity against human MOLM13 cells expressing wild type p53 assessed as cell growth inhibition after 4 days by WST-8 assay; assay type: functional, cell-based; details: MOLM-13, 96 h; in short: as §2
MDA-MB-231 [15] = test: Antiproliferative activity against human MDA-MB-231 cells transfected with MDM2 siRNA assessed as cell growth inhibition after 4 days by WST-8 assay; assay type: functional, cell-based; details: MDA-MB-231, 96 h; in short: as §4
RS4-11 [16] = test: Antiproliferative activity against human RS4:11 cells expressing wild type p53 assessed as MDM2-independent cell growth inhibition after 4 days by WST-8 assay; assay type: functional, cell-based; details: RS4-11, 96 h; in short: as §2
MDA-MB-231 [17] = test: Antiproliferative activity against human MDA-MB-231 cells harboring mutant p53 assessed as cell growth inhibition without interaction with cereblon after 4 days by WST-8 assay; assay type: functional, cell-based; details: MDA-MB-231, 96 h
MDA-MB-231 [18] = test: Antiproliferative activity against human MDA-MB-231 cells transfected with CRBN siRNA LQ-021086-11-0002 assessed as cell growth inhibition after 4 days by WST-8 assay; assay type: functional, cell-based; details: MDA-MB-231, 96 h; in short: as §4
MDA-MB-231 [19] = test: Antiproliferative activity against human MDA-MB-231 cells transfected with CRBN siRNA LQ-021086-10-0002 assessed as cell growth inhibition after 4 days by WST-8 assay; assay type: functional, cell-based; details: MDA-MB-231, 72 h, in the assay text read “after 3 days” for “after 4 days”; in short: as §4
MDA-MB-231 [20] = test: Antiproliferative activity against human MDA-MB-231 cells assessed as cell growth inhibition after 4 days in presence of control siRNA for 3 days followed by compound treatment by WST-8 assay; assay type: functional, cell-based
[21] = Antiproliferative activity against human RS4:11/IRMI-2 cells harboring p53 hotspot mutation Y236H/R249G assessed as cell growth inhibition without interaction with cereblon after 4 days by WST-8 assay; assay type: functional, cell-based; details: RS4-11, 96 h; in short: as §2
RS4-11 [22] = test: Antiproliferative activity against human RS4:11 cells expressing wild type p53 assessed as cell growth inhibition without interaction with cereblon after 4 days by WST-8 assay; assay type: functional, cell-based; details: RS4-11, 96 h; in short: as §2
MDA-MB-231 [23] = test: Antiproliferative activity against human MDA-MB-231 cells assessed as cell growth inhibition after 4 days in presence of control siRNA for 2 days followed by compound treatment by WST-8 assay; assay type: functional, cell-based; in short: as §4
MDA-MB-468 [24] = test: Antiproliferative activity against human MDA-MB-468 cells transfected with MDM2 siRNA assessed as cell growth inhibition after 4 days by WST-8 assay; assay type: functional, cell-based; details: MDA-MB-468, 96 h; in short: as §4
MDA-MB-468 [25] = test: Antiproliferative activity against human MDA-MB-468 cells assessed as cell growth inhibition after 4 days in presence of control siRNA for 3 days followed by compound treatment by WST-8 assay; assay type: functional, cell-based
[26] = target: T2, E3 ubiquitin-protein ligase Mdm2; test: Induction of MDM2 degradation in human RS4:11 cells assessed as upregulation of MDM2 at 1000 to 3000 nM after 1 hr by Western blot analysis; assay type: cell-based; in short: as §5
Target sequence in this assay (Q00987 whole entry, looked up): as above

[27] = target: T1, Protein cereblon/Eukaryotic peptide chain release factor GTP-binding subunit ERF3A/DNA damage-binding protein 1/Cullin-4A (Homo sapiens); test: Protac activity at GSPT1/CUL4/DDB1/CRBN in human RS4:11 cells expressing wild type p53 assessed as decrease in GSPT1 protein level at 1 to 3 uM after 24 hrs by Western blot analysis; assay type: cell-based; in short: as §3
[28] = target: T1, Protein cereblon/Eukaryotic peptide chain release factor GTP-binding subunit ERF3A/DNA damage-binding protein 1/Cullin-4A (Homo sapiens); test: Protac activity at GSPT1/CUL4/DDB1/CRBN in human RS4:11/IRMI-2 cells harboring p53 hotspot mutation Y236H/R249G assessed as decrease in GSPT1 protein level at 1 to 3 uM after 24 hrs by Western blot analysis; assay type: cell-based; in short: as §3

T1 sequence (P15170 whole entry, looked up): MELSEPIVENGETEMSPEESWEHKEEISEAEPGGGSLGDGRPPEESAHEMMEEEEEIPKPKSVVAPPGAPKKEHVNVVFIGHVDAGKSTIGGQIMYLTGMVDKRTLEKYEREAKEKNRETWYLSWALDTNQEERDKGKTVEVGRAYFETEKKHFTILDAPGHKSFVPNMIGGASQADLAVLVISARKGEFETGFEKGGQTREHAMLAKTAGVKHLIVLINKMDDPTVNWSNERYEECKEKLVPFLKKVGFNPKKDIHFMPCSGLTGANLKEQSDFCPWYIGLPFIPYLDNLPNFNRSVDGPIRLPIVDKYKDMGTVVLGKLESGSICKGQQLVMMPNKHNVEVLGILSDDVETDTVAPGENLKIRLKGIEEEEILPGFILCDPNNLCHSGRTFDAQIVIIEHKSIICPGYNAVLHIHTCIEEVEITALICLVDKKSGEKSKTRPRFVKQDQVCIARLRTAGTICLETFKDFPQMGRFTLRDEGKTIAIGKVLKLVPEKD
T1 sequence (Q13619 whole entry, looked up): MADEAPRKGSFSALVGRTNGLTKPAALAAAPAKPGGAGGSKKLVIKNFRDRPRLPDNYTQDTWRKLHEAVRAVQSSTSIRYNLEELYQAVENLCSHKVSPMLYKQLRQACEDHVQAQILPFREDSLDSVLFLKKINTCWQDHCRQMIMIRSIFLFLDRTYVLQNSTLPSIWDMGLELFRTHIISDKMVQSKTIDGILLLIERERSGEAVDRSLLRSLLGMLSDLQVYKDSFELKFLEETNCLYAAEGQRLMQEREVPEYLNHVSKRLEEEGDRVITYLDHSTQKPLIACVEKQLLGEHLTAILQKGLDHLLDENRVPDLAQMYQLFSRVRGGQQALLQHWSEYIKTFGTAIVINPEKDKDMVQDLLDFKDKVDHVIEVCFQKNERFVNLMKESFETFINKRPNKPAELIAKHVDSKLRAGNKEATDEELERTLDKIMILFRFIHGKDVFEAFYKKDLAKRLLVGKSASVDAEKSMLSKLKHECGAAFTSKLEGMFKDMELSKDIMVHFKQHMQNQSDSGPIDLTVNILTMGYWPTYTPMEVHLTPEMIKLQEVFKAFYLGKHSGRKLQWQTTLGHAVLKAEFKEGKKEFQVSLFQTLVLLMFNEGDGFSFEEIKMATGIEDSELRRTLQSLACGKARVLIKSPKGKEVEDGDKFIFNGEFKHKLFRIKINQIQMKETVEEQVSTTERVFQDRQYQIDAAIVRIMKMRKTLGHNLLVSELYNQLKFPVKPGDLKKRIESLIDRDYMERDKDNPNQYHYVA
T1 sequence (Q16531 whole entry, looked up): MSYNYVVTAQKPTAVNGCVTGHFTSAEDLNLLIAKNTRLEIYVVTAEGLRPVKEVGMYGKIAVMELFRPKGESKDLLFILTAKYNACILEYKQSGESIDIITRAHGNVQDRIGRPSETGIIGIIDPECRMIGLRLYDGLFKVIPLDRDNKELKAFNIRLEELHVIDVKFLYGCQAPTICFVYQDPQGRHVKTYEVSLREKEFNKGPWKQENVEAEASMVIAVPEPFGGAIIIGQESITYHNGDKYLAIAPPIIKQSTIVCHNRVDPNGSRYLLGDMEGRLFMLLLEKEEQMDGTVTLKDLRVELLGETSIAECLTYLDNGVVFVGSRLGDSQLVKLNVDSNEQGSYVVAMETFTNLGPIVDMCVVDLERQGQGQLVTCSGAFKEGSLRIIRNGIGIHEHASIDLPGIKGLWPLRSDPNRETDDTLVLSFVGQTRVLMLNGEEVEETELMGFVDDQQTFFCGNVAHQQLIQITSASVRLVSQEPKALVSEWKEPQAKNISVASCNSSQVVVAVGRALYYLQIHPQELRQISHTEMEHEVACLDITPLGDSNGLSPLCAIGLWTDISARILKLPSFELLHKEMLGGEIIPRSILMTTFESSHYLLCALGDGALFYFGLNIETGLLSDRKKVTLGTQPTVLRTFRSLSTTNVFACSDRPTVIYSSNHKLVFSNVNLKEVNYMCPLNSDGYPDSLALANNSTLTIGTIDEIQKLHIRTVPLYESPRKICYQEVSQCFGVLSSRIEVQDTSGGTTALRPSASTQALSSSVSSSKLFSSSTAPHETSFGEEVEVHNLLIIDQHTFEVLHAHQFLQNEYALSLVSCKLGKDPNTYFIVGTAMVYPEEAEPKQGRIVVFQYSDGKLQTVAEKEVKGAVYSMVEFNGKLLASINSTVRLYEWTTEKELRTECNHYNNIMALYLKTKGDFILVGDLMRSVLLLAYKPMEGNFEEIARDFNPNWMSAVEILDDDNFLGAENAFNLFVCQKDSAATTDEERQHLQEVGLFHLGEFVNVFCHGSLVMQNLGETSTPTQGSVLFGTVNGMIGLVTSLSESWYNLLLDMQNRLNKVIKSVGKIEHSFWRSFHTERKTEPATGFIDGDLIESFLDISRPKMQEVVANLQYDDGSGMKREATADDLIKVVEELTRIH
T1 sequence (Q96SW2 whole entry, looked up): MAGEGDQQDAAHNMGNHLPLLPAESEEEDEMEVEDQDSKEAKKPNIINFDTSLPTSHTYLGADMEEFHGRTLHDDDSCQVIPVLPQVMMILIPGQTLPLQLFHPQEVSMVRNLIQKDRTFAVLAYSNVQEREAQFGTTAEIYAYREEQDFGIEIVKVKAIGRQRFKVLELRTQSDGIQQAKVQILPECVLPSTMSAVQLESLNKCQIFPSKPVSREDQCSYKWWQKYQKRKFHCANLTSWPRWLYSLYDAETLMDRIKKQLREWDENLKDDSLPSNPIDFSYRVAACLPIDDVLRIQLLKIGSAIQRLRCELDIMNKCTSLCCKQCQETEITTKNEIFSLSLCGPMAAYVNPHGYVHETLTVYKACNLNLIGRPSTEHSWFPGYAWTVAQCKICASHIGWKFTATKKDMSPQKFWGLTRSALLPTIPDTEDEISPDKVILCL
Eukaryotic peptide chain release factor GTP-binding subunit ERF3A, sequence (P15170 whole entry): as the sequence (P15170 whole entry, looked up) above

SMILES: O=C1CCC(N2Cc3c(CCCCNC(=O)[C@@H]4NC5(CCCCC5)[C@@]5(C(=O)Nc6cc(Cl)ccc65)[C@H]4c4cccc(Cl)c4F)cccc3C2=O)C(=O)N1 (stereo partly drawn)
- IC50 [1]: 2.6 nM
- IC50 (RS4-11 [2]): 2.5 nM
- DC50 [3]: 1.1 nM
- Activity [4]: Active
- Activity [5]: Active

SMILES: CNC(=O)[C@@H]1NC2(CCCCC2)[C@@]2(C(=O)Nc3cc(Cl)ccc32)[C@H]1c1cccc(Cl)c1F
- IC50 (MDA-MB-468 [6]): > 3000 nM
- IC50 (MDA-MB-468 [7]): > 10000 nM
- Activity [8]: Active
- IC50 [9]: > 10000 nM
- growth inhibition (GI) (Homo sapiens): inactive
- growth inhibition (GI) (HL-60): inactive
- IC50 [10]: 48.1 nM
- IC50 (MDA-MB-468 [11]): > 10000 nM
- IC50 (MDA-MB-468 [12]): > 3000 nM
- growth inhibition (GI) (MDA-MB-231 [13]): inactive
- IC50 (RS4-11 [2]): 669 nM
- growth inhibition (GI) (MDA-MB-468 [14]): inactive
- IC50 (MV4-11): 898 nM
- IC50 (MOLM-13): 1240 nM
- IC50 (MDA-MB-231 [15]): > 10000 nM
- IC50 (RS4-11 [16]): 1490 nM
- IC50 (MDA-MB-231 [17]): > 10000 nM
- IC50 (MDA-MB-231 [18]): > 3000 nM
- IC50 (MDA-MB-231 [19]): > 3000 nM
- IC50 (MDA-MB-231 [20]): > 3000 nM
- Activity [4]: inactive
- IC50 [21]: 9580 nM
- IC50 (RS4-11 [22]): 1110 nM
- IC50 (MDA-MB-231 [23]): > 10000 nM
- IC50 (MDA-MB-468 [24]): > 10000 nM
- IC50 (MDA-MB-468 [25]): > 3000 nM
- Activity [26]: inactive
- Activity [5]: inactive

SMILES: O=C1CCC(N2Cc3c(CCCNC(=O)[C@@H]4NC5(CCCCC5)[C@@]5(C(=O)Nc6cc(Cl)ccc65)[C@H]4c4cccc(Cl)c4F)cccc3C2=O)C(=O)N1 (stereo partly drawn)
- IC50 [1]: 180 nM
- Activity [27]: Active
- IC50 (RS4-11 [2]): 130 nM
- Activity [28]: Active
- DC50 [3]: 120 nM

- IC50 [10]: > 20000 nM
- IC50 (RS4-11 [16]): 4.1 nM
SMILES: O=C1CCC(N2Cc3c(CCCCCNC(=O)[C@@H]4NC5(CCCCC5)[C@@]5(C(=O)Nc6ccccc65)[C@H]4c4ccccc4F)cccc3C2=O)C(=O)N1 (stereo partly drawn)
- IC50 [9]: 3.7 nM

- IC50 [10]: > 20000 nM
- IC50 (RS4-11 [16]): 22.5 nM
SMILES: O=C1CCC(N2Cc3c(CCCCCNC(=O)[C@@H]4NC5(CCCCC5)[C@@]5(C(=O)Nc6cc(Cl)ccc65)[C@H]4c4ccccc4)cccc3C2=O)C(=O)N1 (stereo partly drawn)
- IC50 [9]: 22.4 nM

SMILES: O=C1CCC(N2Cc3c(CCCOCCOCCOCCNC(=O)[C@@H]4NC5(CCCCC5)[C@@]5(C(=O)Nc6cc(Cl)ccc65)[C@H]4c4cccc(Cl)c4F)cccc3C2=O)C(=O)N1 (stereo partly drawn)
- IC50 [1]: 11 nM
- IC50 (RS4-11 [2]): 10 nM
- Activity [4]: Active
- Activity [5]: Active
